Laboratory results taken from article PMC6474823 (Molecular cell, 2019).

Biological target: Hck^3D V284C (Homo sapiens, UniProt P08631, V276C)
Test: Inhibitor IC50 determination, fluorescent SFK peptide kinase assay
Format: biochemical
Settings: 1 mM ATP
Summary of the method: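 Kinase concentrations were set in the linear range by prior titration: Src3D WT or V284C at 7.5 nM, Hck3D WT or V284C at 5 nM. Kinase was incubated 30 min with test compound (30 μM top, 3-fold serial dilutions, 10 points) and 1 mM ATP in HEPES pH 7.5 buffer with MgCl2, EGTA, BSA, vanadate and BME. Then 20 μM pyrene-labelled SFK peptide was added for 2 h. Fluorescence was read at ex 344/em 405 nm, in triplicate.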

Chain of Hck^3D V284C (P08631 81-526 V276C): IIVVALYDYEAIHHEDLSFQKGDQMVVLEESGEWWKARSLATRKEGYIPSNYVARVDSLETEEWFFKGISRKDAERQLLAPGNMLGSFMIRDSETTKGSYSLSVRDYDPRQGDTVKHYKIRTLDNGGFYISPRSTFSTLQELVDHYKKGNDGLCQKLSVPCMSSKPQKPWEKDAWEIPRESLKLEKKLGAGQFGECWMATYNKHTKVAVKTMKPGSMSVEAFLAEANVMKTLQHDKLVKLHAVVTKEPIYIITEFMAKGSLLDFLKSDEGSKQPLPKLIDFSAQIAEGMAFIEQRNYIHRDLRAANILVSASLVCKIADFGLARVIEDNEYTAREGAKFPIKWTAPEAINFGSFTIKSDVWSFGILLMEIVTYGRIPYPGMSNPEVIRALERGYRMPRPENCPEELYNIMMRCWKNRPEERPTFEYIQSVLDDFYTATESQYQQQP

SMILES | inhibition of Hck V284C (IC50, Figure 4C)
COCCn1c(/C=C(/C#N)C(=O)NC(C)C)c(-c2ccc(Cl)cc2)c2c(N)ncnc21 [compound 1, (E)- & (Z)-3-(4-Amino-5-(4-chlorophenyl)-7-(2-methoxyethyl)-7H-pyrrolo[2,3-d]pyrimidin-6-yl)-2-cyano-N-isopropylacrylamide] | potently inhibited
COCCn1c(/C=C(/C#N)C(=O)NC(C)C)c(-c2ccc(Oc3ccccc3)cc2)c2c(N)ncnc21 [compound 2, (E)- & (Z)-3-(4-Amino-7-(2-methoxyethyl)-5-(4-phenoxyphenyl)-7H-pyrrolo[2,3-d]pyrimidin-6-yl)-2-cyano-N-isopropylacrylamide] | potently inhibited
